The text below walks through data of ChEMBL document CHEMBL1123839, “5-Acyl-3-substituted-benzofuran-2(3H)-ones as potential antiinflammatory agents” (1987).

Holding throughout (assay type): functional
The test system of assay [1] is Rattus norvegicus. Description: Antiinflammatory activity was assessed by the ability to improve the adjuvant induced arthritis in left secondary lesion in rats at oral doses, 33 mg/kg (volume change in the injected paw measured from day 9 to day 18).
The species named for assay [2] is Cavia porcellus. Description: Tested for effect on the production of cyclooxygenase (COX) metabolite, TXB2 of arachidonic acid in guinea pig peritoneal polymorphonuclear neutrophils at 30 uM concentration. The gist of the method:
(§1)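 Guinea pig peritoneal PMNs were incubated with [14C]arachidonic acid and stimulated with calcium ionophore A23187. Compounds were tested at 30 μM in 0.1 N NaOH–Krebs Ringer bicarbonate buffer. Radiolabeled cyclooxygenase and lipoxygenase products were identified by HPLC and GC-MS, separated by TLC and quantified by automatic scanning.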

In assay [3] the test system is Rattus norvegicus. As to the kind of experiment: Ability to improve the adjuvant induced arthritis in right secondary lesion in rats at oral doses, 33 mg/kg. The method in brief:
(§2)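 Female Sprague–Dawley rats (150–170 g), six per group. Arthritis induced by subcutaneous plantar injection of 0.125 mg killed tubercle bacillus in liquid paraffin into the right hind paw. Dosing was 33 mg/kg orally, daily for 14 days, starting the day before adjuvant. Paw volumes were measured by mercury plethysmography every 2–3 days over 18 days. Primary lesion: right paw, days 0–8. Secondary lesions: right and left (uninjected) paws, days 9–18. Areas under the time-course curves were compared with controls by ANOVA.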

Assay [4] is filed under the species Cavia porcellus. As to the kind of experiment: Tested for effect on the production of Lipoxygenase (LO) metabolite, 5,12-diHETE in guinea pig peritoneal polymorphonuclear neutrophils at 30 uM concentration. The method in brief:
as §1

Assay [5] concerns Rattus norvegicus. As to the kind of experiment: Antiinflammatory activity was assessed by the ability to improve the adjuvant induced arthritis in right primary lesion in rats at oral doses, 33 mg/kg (volume change in the injected paw measured from day 0 to day 8). The gist of the method: as §2
The species named for assay [6] is Cavia porcellus. As to the kind of experiment: Tested for effect on the production of Lipoxygenase (LO) metabolite, 5-HETE in guinea pig peritoneal polymorphonuclear neutrophils at 30 uM concentration. The method in brief: as §1
The species named for assay [7] is Cavia porcellus. As to the kind of experiment: Tested for effect on the production of cyclooxygenase (COX) metabolite, PGE-2 (prostaglandin E2) of arachidonic acid in guinea pig peritoneal polymorphonuclear neutrophils at 30 uM concentration. The gist of the method: as §1
The species named for assay [8] is Cavia porcellus. As to the kind of experiment: Tested for effect on the production of cyclooxygenase (COX) metabolite, PGF2-alpha (prostaglandin F2-alpha) of arachidonic acid in guinea pig peritoneal polymorphonuclear neutrophils at 30 uM concentration. The method in brief: as §1
The species named for assay [9] is Rattus norvegicus. As to the kind of experiment: Antiinflammatory activity was assessed improvement of adjuvant induced arthritis in rats, determined by joint mobility of the paw. Further details: concentration or dose not given beside the values. The gist of the method: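 Adjuvant arthritis was induced in female Sprague–Dawley rats (150–170 g, groups of six) by right-hind-paw plantar injection of killed tubercle bacillus in paraffin. Treatment was 33 mg/kg orally, daily for 14 days, starting the day before adjuvant. Joint involvement was scored as the angle through which the hind paws moved easily, given as percent change versus nontreated controls.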

As to `Cc1ccc(C(=O)c2ccc(O)c(C(C)C(=O)O)c2)s1` (stereo not drawn), the Reduction in the assay with Rattus norvegicus [1] is 29%; in the assay filed under Cavia porcellus [2] it was 82%; in the assay on Rattus norvegicus [3], 11%; in the assay listed under Cavia porcellus [4], -36%; in the assay with Rattus norvegicus [5], 13%; in the assay filed under Cavia porcellus [6] it was -69%. Besides, the Reduction was 54% in the assay filed under Cavia porcellus [7], 49% in the assay filed under Cavia porcellus [8] and -16% in the assay listed under Rattus norvegicus [9].
On to `CCCC(C(=O)O)c1cc(C(=O)c2cccs2)ccc1O` (stereo not drawn), for which the Reduction is 52% with Rattus norvegicus [1]; 86% in the assay filed under Cavia porcellus [2]; 30% in the assay on Rattus norvegicus [3]; -42% in the assay filed under Cavia porcellus [4]; 26% in the assay on Rattus norvegicus [5]; -33% in the assay filed under Cavia porcellus [6]. In addition, the Reduction in the assay listed under Cavia porcellus [7] was 87%; in the assay listed under Cavia porcellus [8], 50%; in the assay filed under Rattus norvegicus [9], 33%.
Regarding `CCC(CC)(C(=O)O)c1cc(C(=O)c2cccs2)ccc1OC`, the Reduction with Rattus norvegicus [1] is reported as 42%; in the assay on Rattus norvegicus [3] it was 16%; with Rattus norvegicus [5] it was -11%; in the assay listed under Rattus norvegicus [9], 42%.
As for `Cc1ccc(C(=O)c2ccc3c(c2)C(C)C(=O)O3)s1` (stereo not drawn), the Reduction in the assay with Rattus norvegicus [1] was 36%; in the assay listed under Cavia porcellus [2] it was 86%; with Rattus norvegicus [3], 19%; in the assay listed under Cavia porcellus [4], 15%; in the assay with Rattus norvegicus [5], 10%; in the assay filed under Cavia porcellus [6], -3%. For the same compound, the Reduction in the assay filed under Cavia porcellus [7] worked out at 65%; in the assay listed under Cavia porcellus [8] it was 28%; in the assay listed under Rattus norvegicus [9], 15%.
On to `CC(C)(C)c1cc(/C=C2\C(=O)Oc3ccc(C(=O)c4cccs4)cc32)cc(C(C)(C)C)c1O`, for which the Reduction in the assay with Rattus norvegicus [1] was 8%; in the assay filed under Cavia porcellus [2], 26%; with Rattus norvegicus [3] it was -7%; in the assay listed under Cavia porcellus [4] it was -8%; with Rattus norvegicus [5], -28%; in the assay filed under Cavia porcellus [6] it was -11%. Further, the Reduction in the assay listed under Cavia porcellus [7] was -14%; in the assay listed under Cavia porcellus [8], 6%; in the assay filed under Rattus norvegicus [9], 17%.
As to `CCC(C(=O)O)c1cc(C(=O)c2cccs2)ccc1O` (stereo not drawn), the Reduction with Rattus norvegicus [1] is reported as 76%; in the assay filed under Cavia porcellus [2], 92%; with Rattus norvegicus [3] it was 64%; in the assay filed under Cavia porcellus [4], -33%; with Rattus norvegicus [5], 20%; in the assay listed under Cavia porcellus [6], 16%. Moreover, the Reduction in the assay listed under Cavia porcellus [8] is 65%; in the assay listed under Rattus norvegicus [9] it was 60%.
For `O=C(O)/C(=C\c1ccccc1)c1cc(C(=O)c2cccs2)ccc1O`, the Reduction in the assay on Rattus norvegicus [1] is -15%; with Rattus norvegicus [3], 11%; in the assay with Rattus norvegicus [5], 15%; in the assay listed under Rattus norvegicus [9] it was 5%.
Turning to `CC(C)(C(=O)O)c1cc(C(=O)c2cccs2)ccc1O`, the Reduction in the assay with Rattus norvegicus [1] is 46%; in the assay filed under Cavia porcellus [2] it was 90%; with Rattus norvegicus [3] it was 20%; in the assay listed under Cavia porcellus [4], -23%; with Rattus norvegicus [5], 4%; in the assay filed under Cavia porcellus [6] it was -20%. In addition, the Reduction was found to be 80% in the assay listed under Cavia porcellus [7], 55% in the assay listed under Cavia porcellus [8] and 26% in the assay filed under Rattus norvegicus [9].
For `COc1ccc(C(=O)c2ccc(O)c(C(C)C(=O)O)c2)cc1` (stereo not drawn), the Reduction in the assay on Rattus norvegicus [1] is listed as 22%; in the assay listed under Cavia porcellus [2] it was 89%; in the assay on Rattus norvegicus [3], 31%; in the assay listed under Cavia porcellus [4], -10%; in the assay with Rattus norvegicus [5], 12%; in the assay listed under Cavia porcellus [6] it was 5%. Besides, the Reduction in the assay listed under Cavia porcellus [8] was found to be 58%; in the assay filed under Rattus norvegicus [9] it was 7%.
Turning to `CC1C(=O)Oc2ccc(C(=O)c3ccco3)cc21` (stereo not drawn), the Reduction in the assay with Rattus norvegicus [1] is on record as 25%; in the assay listed under Cavia porcellus [2] it was 81%; with Rattus norvegicus [3] it was 12%; in the assay listed under Cavia porcellus [4] it was 3%; in the assay with Rattus norvegicus [5], -5%; in the assay filed under Cavia porcellus [6], 20%. The results for the Reduction in the assay listed under Cavia porcellus [7] and in the assay listed under Rattus norvegicus [9] were 81% and 2%, respectively.
For the compound `CCCC1C(=O)Oc2ccc(C(=O)c3cccs3)cc21` (stereo not drawn), the Reduction in the assay on Rattus norvegicus [1] is 67%; in the assay filed under Cavia porcellus [2], 81%; in the assay with Rattus norvegicus [3] it was 41%; in the assay listed under Cavia porcellus [4], 7%; in the assay on Rattus norvegicus [5] it was 23%; in the assay filed under Cavia porcellus [6], -2%. For the same compound, the Reduction is on record as 85% in the assay filed under Cavia porcellus [7], 49% in the assay listed under Cavia porcellus [8] and 61% in the assay listed under Rattus norvegicus [9].
Turning to `CC(C(=O)O)c1cc(C(=O)c2ccc(F)cc2)ccc1O` (stereo not drawn), the Reduction in the assay on Rattus norvegicus [1] was 56%; in the assay filed under Cavia porcellus [2] it was 74%; with Rattus norvegicus [3], 32%; in the assay listed under Cavia porcellus [4], -8%; in the assay on Rattus norvegicus [5], 22%; in the assay filed under Cavia porcellus [6], -1%. Moreover, the Reduction in the assay listed under Cavia porcellus [7] stood at 46%; in the assay filed under Cavia porcellus [8] it was 49%; in the assay listed under Rattus norvegicus [9], 33%.
Consider `CC(C(=O)O)c1cc(C(=O)c2cccs2)ccc1O` (stereo not drawn), for which the Reduction in the assay with Rattus norvegicus [1] was 35%; in the assay filed under Cavia porcellus [2], 89%; with Rattus norvegicus [3], 34%; in the assay listed under Cavia porcellus [4], -84%; with Rattus norvegicus [5] it was 39%; in the assay listed under Cavia porcellus [6] it was -68%. The Reduction in the assay filed under Cavia porcellus [7] is 76%; in the assay listed under Cavia porcellus [8], 76%; in the assay filed under Rattus norvegicus [9], -15%.
For `COc1ccc(C(=O)c2ccc3c(c2)C(C)C(=O)O3)cc1` (stereo not drawn), the Reduction is given as 22% with Rattus norvegicus [1]; 70% in the assay filed under Cavia porcellus [2]; 5% in the assay with Rattus norvegicus [3]; 44% in the assay filed under Cavia porcellus [4]; -9% in the assay on Rattus norvegicus [5]; 50% in the assay filed under Cavia porcellus [6]. Also, the Reduction is 51% in the assay listed under Cavia porcellus [8] and -9% in the assay filed under Rattus norvegicus [9].
Regarding `O=C1Oc2ccc(C(=O)c3cccs3)cc2/C1=C/c1ccc(Cl)cc1`, the Reduction was -14% with Rattus norvegicus [1]; 93% in the assay listed under Cavia porcellus [2]; -18% in the assay with Rattus norvegicus [3]; 73% in the assay listed under Cavia porcellus [4]; -5% in the assay on Rattus norvegicus [5]; 71% in the assay listed under Cavia porcellus [6]. Further, the Reduction in the assay filed under Cavia porcellus [7] is on record as 77%; in the assay listed under Cavia porcellus [8], 69%; in the assay filed under Rattus norvegicus [9], 12%.
As for `O=C1Cc2cc(C(=O)c3cccs3)ccc2O1`, the Reduction with Rattus norvegicus [1] was -35%; in the assay listed under Cavia porcellus [2] it was 65%; in the assay with Rattus norvegicus [3], 9%; in the assay listed under Cavia porcellus [4], -44%; in the assay with Rattus norvegicus [5] it was 25%; in the assay filed under Cavia porcellus [6], -33%. Also, the Reduction is recorded as 54% in the assay listed under Cavia porcellus [7], 57% in the assay listed under Cavia porcellus [8] and 5% in the assay filed under Rattus norvegicus [9].
Take `O=C(c1ccc(O)c(C(Cc2ccccc2)C(=O)O)c1)c1cccs1` (stereo not drawn): the Reduction in the assay on Rattus norvegicus [1] is 10%; in the assay with Rattus norvegicus [3] it was 30%; with Rattus norvegicus [5] it was 29%; in the assay filed under Rattus norvegicus [9] it was 6%.
Consider `CC1C(=O)Oc2ccc(C(=O)c3ccccc3)cc21` (stereo not drawn), for which the Reduction in the assay on Rattus norvegicus [1] is 52%; in the assay listed under Cavia porcellus [2], 82%; in the assay on Rattus norvegicus [3], 35%; in the assay filed under Cavia porcellus [4], -10%; in the assay on Rattus norvegicus [5], 5%; in the assay filed under Cavia porcellus [6], 10%. For the same compound, the Reduction is 71% in the assay listed under Cavia porcellus [7], 56% in the assay filed under Cavia porcellus [8] and 29% in the assay filed under Rattus norvegicus [9].
